In the library only some 3.5% were active in any assay of this set; here they are far more common.
Yeast lifespan up: compounds extending yeast replicative lifespan, primary screen, S. cerevisiae, OD615; S. cerevisiae growth with nicotinamide; deaD strain in restrictive glucose medium; inhibition of the nicotinamide effect, % at 10 µM; actives 0.68% (n = 130,000); AID 775, 2007;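 active means inhibition above a set limit, placed 3 SD over the median of all compounds, cut at about 26% in these data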
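System: DeaD-strain S. cerevisiae / Buffer or medium: CSMM-D, restrictive glucose (dextrose) synthetic minimal medium / Probe or stimulus: nicotinamide, 1.5 mM, co-present with compound / Compound: one concentration, 10 µM, DMSO 0.25% / Incubation: 48 h compound exposure at 30 °C, humidified / Technique: optical density (absorbance) at 615 nm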
b-catenin transl: modulators of beta-catenin nuclear translocation, primary screen, imaging, HeLa cells, immunofluorescence, high-content. AID 1665, 2009. nuclear translocation activity, % at 5 µM. actives 0.3% (n = 190,000);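 active means nuclear translocation activity above 50% at 5 µM, with a well cell count of 50 or more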;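 further: per-cell ratio of nuclear to cytoplasmic median beta-catenin stain intensity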
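Read-out: Nuclear/cytoplasmic beta-catenin signal ratio, % activation | Assay system: Human HeLa cell line | Times: 24 h compound exposure at 37°C, 5% CO2 | Signal: Fluorescence imaging of beta-catenin antibody stain plus DAPI | Dosing: 5 µM primary, 0.02–20 µM confirmation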
HMGR II inh: inhibitors of E. faecalis class II HMGR, primary screen, biochemical, Enterococcus faecalis; HMG-CoA reductase (Enterococcus faecalis, mvaE); purified E. faecalis HMGR, NADPH absorbance 340 nm kinetic; inhibition, % at 10 µM; actives 0.41% (n = 190,000);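 active means inhibition above a set limit, the median over all tested compounds plus 3 SD, cut at about 9.5% in these data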;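 further: enzyme runs in reverse so mevalonate oxidation gives rising NADPH absorbance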
BB579 growth dn: growth inhibitors of yeast BB579 in restrictive medium, primary screen, yeast lifespan-shortening project, S. cerevisiae | inhibition, % at 10 µM | OD615, 48 h | AID 804, 2007 | actives 0.51% (n = 140,000);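 active means inhibition above a set limit, 3 SD over the mean compound inhibition, cut at about 44% in these data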
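Test system: S. cerevisiae DeaD strain BB579 yeast; Medium: restrictive CSMM-D medium; Compound: one dose, 10 µM compound with 0.25% DMSO; Incubation: 4 h cell preincubation, 48 h compound exposure, 30 °C humidified; Signal: OD at 615 nm; Benchmarks: amphotericin B at 10 µg/mL as positive control.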
RAM network inh: inhibitors of the yeast RAM network, primary screen, dse1pr::URA3 reporter, 5-FOA selection | AID 868, 2007 | inhibition, % at 50 µM | S. cerevisiae dse1pr::URA3 reporter, 5-FOA growth OD615, 2 d; analog-sensitive cbk1-as2 kinase mutant strain | actives 1.8% (n = 190,000);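 active means inhibition above a set limit, 3 SD over mean compound inhibition, cut at about 8.4% in these data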;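 further: inhibition rescues growth on 5-FOA so higher OD means more RAM inhibition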
MT stabilizer: microtubule stabilizers in HeLa cells, primary screen, imaging, high-content imaging; HeLa tubulin immunostaining HCS, 24 h; share of cells brighter than vehicle mean+2SD; % tubulin-high responders, % at 10 µM; actives 0.83% (n = 200,000); AID 2205, 2009;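 active means plate Z-score above 3 for both tubulin-high and condensed-nucleus cell shares, with cell loss under 80%, at 10 µM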;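 further: anti alpha tubulin signal scored within the nucleus-defined area of each cell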
RAM efflux-def: 5-FOA growth of efflux-deficient control yeast, dose response, counter-screen for RAM network inhibitor project, S. cerevisiae, OD615; shares compounds with RAM network inh; S. cerevisiae efflux-deficient reporter strain, 5-FOA growth OD615, 2 days; max inhibition, %; 1,200 tested, under 10 active; call rule not given here
Hits are given with their value.

Screening O=C(c1ccc(COc2c(F)c(F)c(F)c(F)c2F)o1)N1CCOCC1 returned Yeast lifespan up inactive, HMGR II inh inactive, BB579 growth dn inactive, RAM network inh inactive and MT stabilizer inactive.
For CCOC(=O)CSc1nc2ccccc2c(=O)n1C the results were Yeast lifespan up inactive, b-catenin transl inactive, HMGR II inh inactive, BB579 growth dn inactive, RAM network inh inactive and MT stabilizer inactive.
For COc1ccc(O[C@H]2C=C[C@@H](c3ccccc3)O[C@@H]2CO/N=C(\C)CCC(=O)OC[C@H]2O[C@H](c3ccccc3)C=C[C@@H]2Oc2ccc(OC)cc2)cc1 the results were Yeast lifespan up inactive, HMGR II inh inactive, BB579 growth dn inactive, RAM network inh 25, MT stabilizer inactive and RAM efflux-def inactive.
`CC(/C=C1\SC(=S)N(C(C(=O)O)C(C)C)C1=O)=C\c1ccccc1` (stereo not drawn) gave b-catenin transl inactive, HMGR II inh inactive, RAM network inh 18.5, MT stabilizer inactive and RAM efflux-def inactive.
N/C(=N\OC(=O)c1ccc(Cl)cc1Cl)c1ccc(Cl)cc1 was read as Yeast lifespan up inactive, b-catenin transl inactive, HMGR II inh inactive, BB579 growth dn inactive, RAM network inh inactive and MT stabilizer inactive.
Screening CCOC(=O)CSc1nc2ccccc2c(=O)n1C1CCCC1 returned Yeast lifespan up inactive, HMGR II inh inactive, BB579 growth dn inactive, RAM network inh 13, MT stabilizer inactive and RAM efflux-def inactive.
O=C1c2ccccc2NC(c2ccc(-c3cccc([N+](=O)[O-])c3)o2)N1O (stereo not drawn) was read as Yeast lifespan up inactive, HMGR II inh inactive, BB579 growth dn inactive, RAM network inh inactive and MT stabilizer inactive.
For O=C(Nc1cc(Sc2ccccn2)cc([N+](=O)[O-])c1)c1cccc(Cl)c1 the results were Yeast lifespan up inactive, b-catenin transl inactive, HMGR II inh inactive, BB579 growth dn inactive, RAM network inh 11.8, MT stabilizer inactive and RAM efflux-def inactive.
Screening Cc1cc(=O)[nH]c(/N=C(\N)Nc2ccc(SC(F)F)cc2)n1 returned b-catenin transl inactive, HMGR II inh inactive, RAM network inh inactive and MT stabilizer inactive.
C=CCN1C(=O)C(Cc2ccc(C)cc2)S/C1=N/N=C/c1ccco1 (stereo not drawn) was read as Yeast lifespan up inactive, b-catenin transl inactive, HMGR II inh inactive, BB579 growth dn inactive, RAM network inh 14.1, MT stabilizer inactive and RAM efflux-def inactive.
`CCOC(=O)C1=C(NC(=S)NC(=O)c2ccccc2)c2ccccc2CC1C(C)C` (stereo not drawn) gave Yeast lifespan up inactive, b-catenin transl inactive, HMGR II inh inactive, BB579 growth dn inactive, RAM network inh 12, MT stabilizer inactive and RAM efflux-def inactive.
For O=C(Nc1nc2ccccc2n1CCN1CCOCC1)c1cn(-c2ccccc2)nc1-c1ccccc1 the results were Yeast lifespan up 173, b-catenin transl inactive, HMGR II inh inactive, BB579 growth dn inactive, RAM network inh 18, MT stabilizer inactive and RAM efflux-def inactive.
`CCCCNC(=O)/C(C#N)=C/c1ccc(F)cc1F` gave b-catenin transl inactive, HMGR II inh inactive, RAM network inh inactive and MT stabilizer inactive.
`CCOC(=O)C1CCN(S(=O)(=O)c2ccc(CC)cc2)CC1` gave Yeast lifespan up inactive, b-catenin transl inactive, HMGR II inh inactive, BB579 growth dn inactive, RAM network inh inactive and MT stabilizer inactive.
`COC(=O)C/C=C/[C@@H](C)[C@@H](/C=N/O[C@@H](C)c1cn([C@H](CO)Cc2ccccc2)nn1)NS(=O)(=O)c1ccc(C)cc1` gave Yeast lifespan up inactive, HMGR II inh inactive, BB579 growth dn inactive, RAM network inh inactive and MT stabilizer inactive.
Screening O=c1c2cc(NC(=S)N3CCC(N4CCCCC4)CC3)ccc2nc2n1CCCCC2 returned b-catenin transl inactive, HMGR II inh inactive, RAM network inh inactive and MT stabilizer inactive.

From PubChem
